Assay outcomes deposited in PubChem BioAssay by several laboratories.
SR-BI uptake up: SR-BI HDL lipid transfer activation; CHO ldlA[mSR-BI] cells, DiI-HDL uptake fluorescence, 3 h; 100 = double the neutral-control signal; activation, % at 12.5 µM; 320,000 compounds, 0.096% hits;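 active = mean replicate activation of at least 60% and every replicate at or above 60%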;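 also: 0% = median plate neutral-control signal and 100% = twice that signal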
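System: CHO ldlA[mSR-BI] cells / Medium: HEPES-buffered (25 mM, pH 7.4) F12 plus 0.5% BSA / Probe or stimulus: labelled HDL, 10 µg/mL / Doses: single compound concentration, delivered by pin transfer / Schedule: 3 h, 37 °C / Measured by: DiI fluorescence, bottom read / Measure: cell-associated DiI fluorescence as measure of HDL uptake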
ARNT TACC3 PPI: ARNT/TACC3 interaction disruption | inhibition, % at 9.99 µM | Q9Y6A5 | AlphaScreen His-ARNT PAS-B/GST-TACC3 binding, luminescence; TACC3 fragment carries E629A point mutation | 390,000 compounds, 0.66% hits | AID 623870;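 active = mean inhibition of replicates at least 50% and at least half of replicates each reaching 50%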;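 also: 0% = complete ARNT plus TACC3 wells and 100% = ARNT alone without TACC3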
SR-BI DiI inh: blocks mouse SR-BI lipid uptake from DiI-HDL. Q61009. ldlA[mSR-BI] CHO cells, DiI-HDL uptake fluorescence, 3 h. inhibition, % at 12.5 µM. 320,000 compounds, 0.96% hits;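 active = mean replicate inhibition of at least 70% and a set share of replicates each scoring 70 or more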;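 also: 0% = median of neutral control wells and 100% = median of positive control wells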
sPLA2-III inh: Inhibits HGIII-sPLA2 liposome hydrolysis, primary screen. inhibition, % at 12.2 µM. QFRET BODIPY PC-A2 liposome hydrolysis, fluorescence. AID 743126. 370,000 compounds, 0.56% hits. Q9NZ20;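 active = inhibition above mean plus 3 SD of compounds lying within the high and low control bounds, cut at about 19% in these data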;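 also: 0% = median of test compound wells and 100% = no enzyme DMSO wells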
NSD2 inh: inhibitors of human histone methyltransferase NSD2 | O96028 | NSD2 peptide methylation, AlphaScreen, 120 min | inhibition, % at 12.5 µM | 310,000 compounds, 0.54% hits; in the data active = inhibition above about 50%
Xi reactivation: activators of X-chromosome reactivation in mouse fibroblasts; XiGFP mouse fibroblasts, % GFP-positive cells imaging, 3 d; cells co-treated with 5-aza-dC sensitizer; scaled so ellipticine positive control = 100%; activation, % at 7.58 µM; 360,000 compounds, 0.055% hits;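 active = mean normalized replicate activation at least 10% and every replicate at or above 10%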;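 also: 0% = median of on-plate neutral control wells and 100% = ellipticine 6 µM median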
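assay system = SV40-immortalized XiGFP fibroblast cells, line 68-5-11 | buffer or medium = DMEM plus 5-aza-dC sensitizer | doses = single-point pinned compound dosing | times = 3-day compound exposure, then 15 min fixation at room temperature | benchmarks = positive control ellipticine, 6 µM final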
AlphaScreen art: interferes with AlphaScreen signal, flagging NSD2 false positives | shares compounds with NSD2 inh | AlphaScreen artifact counterscreen, preloaded methylated H4 peptide | AC35, µM (doses to about 10 µM), for the others: at the top dose activity change, negative = signal loss | 1,500 compounds, 9.4% hits | AID 1053174; call rule not given here
The depositor's hits bear a star; · = no result given; + = active, no number. This is a sample that favours compounds with a hit; in the whole collection about 2% have one here.

SMILES	SR-BI uptake up	ARNT TACC3 PPI	SR-BI DiI inh	sPLA2-III inh	NSD2 inh	Xi reactivation	AlphaScreen art
O=C(C1=C[C@@H](c2coc3ccccc3c2=O)C[C@@H](OCCCCO)O1)N1CCOCC1	27	16	-27	0	·	0	·
COc1ccccc1C(=O)NNC(=O)Cc1ccccc1	·	-3	·	3	55*	0	2%
O=C(O)CCCCCn1c(SCC(=O)c2ccc(O)c(O)c2)nc2ccsc2c1=O	-11	15	11	-12	91*	0	-14%
Cc1ccc(Cn2c(=O)n(CCC(=O)NCc3ccc4c(c3)OCO4)c(=O)c3ccccc32)cc1	7	-4	-7	-2	0	·	·
COc1ccc(/C=C2/SC(=S)N(CCCC(=O)Nc3ccccc3C(=O)O)C2=O)cc1	·	8	·	-8	46	0	·
c1ccc(-c2nc(NCc3ccco3)c3ccccc3n2)nc1	2	·	-2	6	11	·	·
CC1(C)Cc2cccc(OCC(=O)O)c2O1	8	·	-8	4	54*	·	-1%
CC(C)NC[C@@H]1[C@H](c2ccc(C3=CCCCC3)cc2)[C@H](CO)N1S(C)(=O)=O	·	5	·	·	·	0	·
CC(=O)NCCC(=O)Nc1sc2c(c1-c1nc3ccccc3[nH]1)CCCC2	-69	1	69	-8	0	·	·
CN1CCC(=NNC(=O)c2cn(-c3ccccc3)nc2-c2ccccc2)CC1	-9	·	9	-6	53*	0	1%
CC(=O)N(C)c1ccc(N=Nc2c(C)[nH]n(C(N)=S)c2=O)cc1	20	·	-20	7	80*	0	-6%
CCC1CCCCN1CCCNC(=O)Cn1c2ccccc2c2nc(=O)cc(C)n21 (configuration not stated)	10	-1	-10	6	-3	0	·
CN(C1=C(NC(=O)c2ccccc2)C(=O)c2ccccc2C1=O)C1CCS(=O)(=O)C1 (configuration not stated)	-19	·	19	4	109*	0	-3%
O=C(NCc1ccco1)Nc1cccc([N+](=O)[O-])c1	7	7	-7	-1	52*	0	-1%
COc1cc(NC(C)=O)ccc1NC(=O)c1cc2ccccc2o1	-5	-4	5	3	-1	0	·
O=C(CN1C(=O)/C(=C/c2ccco2)SC1=S)Nc1ccc(O)c(C(=O)O)c1	6	10	-6	-17	116*	0	-13%
CN(C)C(=O)c1cccc(-c2ccc3c(c2)[C@H]2[C@H](CCN2S(=O)(=O)c2cn(C)cn2)[C@H](CO)N3)c1	·	3	·	·	·	0	·
Cc1cc(C)nc(NS(=O)(=O)c2ccc(Br)cc2)n1	1	-4	-1	1	-8	·	·
COCCCNC(=O)COc1ccc(Cl)c(C)c1	1	-1	-1	6	56*	·	4%
CC(C)Cc1nc(SCc2cccnc2)c2c(=O)n(C)c(=O)n(C)c2n1	2	-7	-2	-3	-7	0	·
COc1ccc(NC(=O)Nc2ccc3c(c2)C(=O)N([C@@H](C)CO)C[C@H](C)[C@H](CN(C)C(=O)Nc2ccc(F)cc2)OCCCC[C@@H](C)O3)cc1	·	-11	·	·	·	0	·
Oc1ccc(-c2n[nH]c(=S)n2Cc2ccco2)cc1	-17	-17	17	5	1	·	·
CCN(CC)CCCN(Cc1cc2cc3c(cc2[nH]c1=O)OCO3)C(=S)NCc1ccco1	7	2	-7	2	74*	0	-1%
COc1ccc(S(N)(=O)=O)cc1C(=O)OCC(=O)Nc1ncc(Cl)c(C)c1Cl	12	-6	-12	-1	1	0	·
CCCCn1nnc(NC(=O)c2ccco2)n1	11	5	-11	2	123*	·	3%
SMILES	SR-BI uptake up	ARNT TACC3 PPI	SR-BI DiI inh	sPLA2-III inh	NSD2 inh	Xi reactivation	AlphaScreen art
CO[C@@H]1CN(C)C(=O)c2ccc(NC(=O)c3cnccn3)cc2OC[C@H](C)NC[C@H]1C	·	2	·	·	·	0	·
Cc1cc(C(=O)COC(=O)c2ccc([N+](=O)[O-])o2)c(C)n1CC1CCCO1 (configuration not stated)	22	11	-22	0	54*	0	-5%
CCC(CC)c1nnc(NC(=O)CCS(=O)(=O)Cc2ccccc2)s1	6	·	-6	-6	61*	0	-1%
C[C@@H]1CN([C@H](C)CO)C(=O)Cc2cc(NC(=O)Nc3ccc(F)cc3)ccc2O[C@H]1CN(C)C(=O)Nc1cccc2ccccc12	·	-3	·	·	·	0	·
C[C@H]1CN([C@@H](C)CO)C(=O)c2cc(NC(=O)Cc3ccccc3)ccc2O[C@H]1CN(C)C(=O)Nc1ccccc1	·	-6	·	·	·	0	·
O=C1C=C(N2CCCCC2)c2ccccc2C1=O	·	·	·	-5	114*	0	0%
CS(=O)(=O)c1ccccc1C(=O)N(CCC1=CCCCC1)c1c(N)n(Cc2ccccc2)c(=O)[nH]c1=O	-53	-2	53	-11	-1	1	·
COc1ccc(C(C(=O)NC(C)(C)C)N(C(=O)CCC(=O)Nc2cc(C)on2)c2ccccc2F)cc1 (configuration not stated)	-5	2	5	-7	77*	0	0%
O=C(c1ccccc1OCc1ccccc1Br)N1CCN(c2ncccn2)CC1	23	-4	-23	-4	99*	·	-5%
Cc1cc(C)nc(NS(=O)(=O)c2ccc(-n3cccc3)cc2)n1	4	-3	-4	-15	73*	·	-1%
Cc1cc(C)nc(N/N=C/c2ccccc2)n1	13	3	-13	·	1	·	·
Cc1ccc(CN2CCC(=O)N2)cc1	3	-2	-3	2	-1	0	·
O=C1C(Cl)=C(NCCN2CCCCC2)C(=O)c2ccccc21	-6	23	6	·	58*	·	-4%
Cc1ccc(Cn2c(SCC(=O)N3CC(=O)Nc4ccccc43)nc3ccccc3c2=O)cc1	15	0	-15	-1	60*	0	-1%
NS(=O)(=O)c1ccc(NC2=CC(=O)C(=O)c3ccccc32)cc1	15	27	-15	8	58*	1	-5%
CCCCOCCCNc1ncnc2c1[nH]c1ccccc12	6	1	-6	-21	·	·	·
COc1ccc(C=C(c2nc3ccccc3s2)c2nc3ccccc3s2)cc1O	-70	0	70	-35	59*	·	-10%
